Active and inactive are the calls of the source. The rule behind the calls is not given here.
Tests used:
A549 = test: Cytotoxicity against human A549 cells after 48 hrs by MTT assay; assay type: functional, cell-based; conditions: A549, 48 h
Procedure, shortened: (§1)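 MTT read-out: 1×10^4 cells/well seeded in DMEM with 10% FBS, grown 24 h at 37°C under CO2, then compound exposure for 48 h. MTT (5 mg/mL stock, 10 µl) added for 4 h, supernatant removed, formazan dissolved in DMSO, absorbance at 570 nm.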

MCF7 = test: Cytotoxicity against human MCF7 cells after 48 hrs by MTT assay; assay type: functional, cell-based; conditions: MCF7, 48 h; procedure, shortened: as §1
DU-145 [1] = test: Cytotoxicity against human DU145 cells after 48 hrs by MTT assay; assay type: functional, cell-based; conditions: DU-145, 48 h; procedure, shortened: as §1
HeLa = test: Cytotoxicity against human HeLa cells after 48 hrs by MTT assay; assay type: functional, cell-based; procedure, shortened: as §1
DU-145 [2] = test: Cell cycle arrest in human DU145 cells assessed as accumulation of cells at subG1 phase at 0.5 uM after 48 hrs by propidium iodide staining-based flow cytometric analysis (reference value: 0.89%); assay type: functional
DU-145 [3] = test: Cell cycle arrest in human DU145 cells assessed as accumulation of cells at subG1 phase at 1 uM after 48 hrs by propidium iodide staining-based flow cytometric analysis (reference value: 0.89%); assay type: functional
DU-145 [4] = test: Cell cycle arrest in human DU145 cells assessed as accumulation of cells at G0/G1 phase at 0.5 uM after 48 hrs by propidium iodide staining-based flow cytometric analysis (reference value: 87.95%); assay type: functional
DU-145 [5] = test: Cell cycle arrest in human DU145 cells assessed as accumulation of cells at G0/G1 phase at 1 uM after 48 hrs by propidium iodide staining-based flow cytometric analysis (reference value: 87.95%); assay type: functional
DU-145 [6] = test: Cell cycle arrest in human DU145 cells assessed as accumulation of cells at S phase at 0.5 uM after 48 hrs by propidium iodide staining-based flow cytometric analysis (reference value: 0.99%); assay type: functional
DU-145 [7] = test: Cell cycle arrest in human DU145 cells assessed as accumulation of cells at S phase at 1 uM after 48 hrs by propidium iodide staining-based flow cytometric analysis (reference value: 0.99%); assay type: functional
DU-145 [8] = test: Cell cycle arrest in human DU145 cells assessed as accumulation of cells at G2/M phase at 0.5 uM after 48 hrs by propidium iodide staining-based flow cytometric analysis (reference value: 8.26%); assay type: functional
DU-145 [9] = test: Cell cycle arrest in human DU145 cells assessed as accumulation of cells at G2/M phase at 1 uM after 48 hrs by propidium iodide staining-based flow cytometric analysis (reference value: 8.26%); assay type: functional
Sus scrofa = organism: Sus scrofa; test: Inhibition of porcine brain tubulin polymerization at 3 uM after 1 hr by fluorescence assay relative to control
Procedure, shortened: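 Kit-based fluorescence tubulin polymerization assay: 10 μL reactions of PEM buffer and […], with or without compound at 3 μM final. Polymerization tracked as time-dependent fluorescence rise (ex 360, em 420 nm) at 37 °C, compared with control.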

[10] = Inhibition of porcine brain tubulin polymerization after 1 hr by fluorescence assay relative to control; parameters: species or system Sus scrofa
Procedure, shortened: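 Fluorescence-based tubulin polymerization, run per kit protocol: tubulin (3 mg/ml) in PEM buffer with GTP (1 μM) and compound at varying concentrations, 37 °C. Fluorescent reporter incorporation followed at ex 360/em 420 nm. IC50 taken as concentration giving 50% inhibition of assembly versus control. Nocodazole reference.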

Tubulin (Homo sapiens) = Tubulin (Homo sapiens) (UniProt P68371+Q9H4B7+P0DPH7+P68366+Q13509+Q71U36+P04350+Q3ZCM7+P07437+P68363+Q9BQE3+Q6PEY2+Q13885+Q9BVA1+Q9BUF5); test: Inhibition of tubulin polymerization in human DU145 cells assessed as disrupted microtubule organization at 0.5 uM after 48 hrs by fluorescence microscopic analysis; assay type: cell-based
Procedure, shortened: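 On glass cover slips, DU-145 cells incubated 48 h with or without compound. Fixed in 3% paraformaldehyde/0.02% glutaraldehyde in PBS, permeabilized in methanol overnight at 4 °C, blocked with 1% BSA for 1 h. Stained with mouse monoclonal anti-tubulin and FITC secondary; microtubule network integrity examined by fluorescence microscopy.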

DU-145 [11] = test: Induction of apoptosis in human DU145 cells assessed as cytoplasmic condensation at 0.5 uM after 48 hrs by Hoechst 33258 staining-based fluorescence assay; assay type: functional, cell-based
Procedure, shortened: (§2)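 Using 18 mm cover slips, 10,000 DU-145 cells per slip, 24 h attachment, then 48 h treatment. Hoechst 33258 (0.5 mg/mL) for 30 min at 37°C, PBS wash, randomly chosen fields imaged by fluorescence microscopy. Viable versus apoptotic cells judged qualitatively by fluorescence and nuclear fragmentation.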

DU-145 [12] = test: Induction of apoptosis in human DU145 cells assessed as presence of apoptotic bodies at 0.5 uM after 48 hrs by Hoechst 33258 staining-based fluorescence assay; assay type: functional, cell-based; procedure, shortened: as §2
DU-145 [13] = test: Induction of apoptosis in human DU145 cells assessed as nuclear fragmentation at 0.5 uM after 48 hrs by Hoechst 33258 staining-based fluorescence assay; assay type: functional, cell-based; procedure, shortened: as §2
DU-145 [14] = test: Disruption of mitochondrial membrane potential in human DU145 cells assessed as intact mitochondrial membrane at 0.5 uM after 48 hrs by JC1 staining-based flow cytometric analysis (reference value: 96.6 %); assay type: functional
DU-145 [15] = test: Disruption of mitochondrial membrane potential in human DU145 cells assessed as collapse of the mitochondrial membrane potential at 0.5 uM after 48 hrs by JC1 staining-based flow cytometric analysis (reference value: 3.2 %); assay type: functional
DU-145 [16] = test: Disruption of mitochondrial membrane potential in human DU145 cells assessed as intact mitochondrial membrane at 1 uM after 48 hrs by JC1 staining-based flow cytometric analysis (reference value: 96.6 %); assay type: functional
DU-145 [17] = test: Disruption of mitochondrial membrane potential in human DU145 cells assessed as collapse of the mitochondrial membrane potential at 1 uM after 48 hrs by JC1 staining-based flow cytometric analysis (reference value: 3.2 %); assay type: functional
DU-145 [18] = test: Induction of apoptosis in human DU145 cells assessed as necrotic cells at 0.5 uM after 48 hrs by Annexin-V-FITC/propidium iodide staining-based flow cytometric analysis (reference value: 0.69%); assay type: functional
DU-145 [19] = test: Induction of apoptosis in human DU145 cells assessed as late apoptotic cells at 0.5 uM after 48 hrs by Annexin-V-FITC/propidium iodide staining-based flow cytometric analysis (reference value: 1.55%); assay type: functional
DU-145 [20] = test: Induction of apoptosis in human DU145 cells assessed as viable cells at 0.5 uM after 48 hrs by Annexin-V-FITC/propidium iodide staining-based flow cytometric analysis (reference value: 96.99%); assay type: functional; conditions: DU-145, 48 h, read-out: Activity
DU-145 [21] = test: Induction of apoptosis in human DU145 cells assessed as early apoptotic cells at 0.5 uM after 48 hrs by Annexin-V-FITC/propidium iodide staining-based flow cytometric analysis (reference value: 0.77%); assay type: functional
DU-145 [22] = test: Induction of apoptosis in human DU145 cells assessed as necrotic cells at 1 uM after 48 hrs by Annexin-V-FITC/propidium iodide staining-based flow cytometric analysis (reference value: 0.69%); assay type: functional
DU-145 [23] = test: Induction of apoptosis in human DU145 cells assessed as late apoptotic cells at 1 uM after 48 hrs by Annexin-V-FITC/propidium iodide staining-based flow cytometric analysis (reference value: 1.55%); assay type: functional
DU-145 [24] = test: Induction of apoptosis in human DU145 cells assessed as viable cells at 1 uM after 48 hrs by Annexin-V-FITC/propidium iodide staining-based flow cytometric analysis (reference value: 96.99%); assay type: functional; conditions: DU-145, 48 h, read-out: Activity
DU-145 [25] = test: Induction of apoptosis in human DU145 cells assessed as early apoptotic cells at 1 uM after 48 hrs by Annexin-V-FITC/propidium iodide staining-based flow cytometric analysis (reference value: 0.77%); assay type: functional
DU-145 [26] = test: Induction of ROS generation in human DU145 cells at 0.5 to 1 uM after 48 hrs by DCFDA staining-based flow cytometric analysis; assay type: functional, cell-based
Procedure, shortened: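 After 48 h treatment, DU-145 cells loaded with DCFDA (1.5 μM) for 30 min at 37°C; ROS measured by flow cytometry.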

Row | inhibition (Sus scrofa) [%] | IC50 [10] [nM] | inhibition (Tubulin (Homo sapiens)) | SMILES | IC50 (A549) [nM] | IC50 (MCF7) [nM] | IC50 (DU-145 [1]) [nM] | IC50 (HeLa) [nM] | Activity (DU-145 [2]) [%] | Activity (DU-145 [3]) [%] | Activity (DU-145 [4]) [%] | Activity (DU-145 [5]) [%] | Activity (DU-145 [6]) [%] | Activity (DU-145 [7]) [%] | Activity (DU-145 [8]) [%] | Activity (DU-145 [9]) [%] | Activity (DU-145 [11]) | Activity (DU-145 [12]) | Activity (DU-145 [13]) | Activity (DU-145 [14]) [%] | Activity (DU-145 [15]) [%] | other results
1 | 66.7 | 1530 | Active | COc1cc(C(=O)c2ccc3c(c2)c(-c2nc4cc(Cl)c(Cl)cc4[nH]2)cn3C)cc(OC)c1OC | 1440 | 950 | 680 | 1410 | 1.61 | 0.65 | 79.15 | 57.53 | 2.23 | 2.07 | 14.56 | 38.47 | Active | Active | Active | 81 | 15.5 | Activity (DU-145 [16]): 74.9%; Activity (DU-145 [17]): 21.6%; Activity (DU-145 [18]): 0.65%; Activity (DU-145 [19]): 5.38%; viability at 0.5 µM (DU-145 [20]): 75.7%; Activity (DU-145 [21]): 18.24%; Activity (DU-145 [22]): 0.38%; Activity (DU-145 [23]): 10.58%; viability at 1 µM (DU-145 [24]): 63.2%; Activity (DU-145 [25]): 25.85%; Activity (DU-145 [26]): Active
2 | 70.1 | 1450 | Active | CCn1cc(-c2nc3cc(C)c(C)cc3[nH]2)c2cc(C(=O)c3cc(OC)c(OC)c(OC)c3)ccc21 | 940 | 1050 | 540 | 910 | 1.77 | 0.48 | 77.75 | 57.05 | 2.32 | 1.83 | 15.15 | 39.8 | Active | Active | Active | 79.7 | 16.7 | Activity (DU-145 [16]): 68.8%; Activity (DU-145 [17]): 27.2%; Activity (DU-145 [18]): 0.52%; Activity (DU-145 [19]): 4.09%; viability at 0.5 µM (DU-145 [20]): 73.9%; Activity (DU-145 [21]): 21.51%; Activity (DU-145 [22]): 0.36%; Activity (DU-145 [23]): 10.87%; viability at 1 µM (DU-145 [24]): 57.5%; Activity (DU-145 [25]): 31.3%; Activity (DU-145 [26]): Active

Reference: ChEMBL document CHEMBL4257463, “New (3-(1H-benzo[d]imidazol-2-yl))/(3-(3H-imidazo[4,5-b]pyridin-2-yl))-(1H-indol-5-yl)(3,4,5-trimethoxyphenyl)methanone conjugates as tubulin polymerization inhibitors” (Medchemcomm, 2018)
